Values after ≈ are worked out from the molar mass of the structure shown. Active and inactive are the calls of the source. The rule behind the calls is not given here.
Key:
Staphylococcus aureus = experiment: Antibacterial activity against Staphylococcus aureus ATCC 29213 incubated assessed as inhibition of bacterial growth for 20 to 22 hrs by broth microdilution method; type: functional; conditions: time 20-22 hrs
Procedure, shortened: (§1)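 Broth microdilution per CLSI in cation-adjusted Mueller–Hinton broth, twofold dilutions over […]. Inoculum by direct colony suspension, 5 × 10^4 CFU per well. E. coli and S. aureus grown on MHA; E. faecalis, M. catarrhalis and streptococci on MHA with 5% sheep blood; streptococcal broth supplemented with 5% horse serum. MIC read visually after 20–22 h at 37 °C, ambient air.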

Enterococcus faecalis = experiment: Antibacterial activity against Enterococcus faecalis ATCC29212 assessed as inhibition of bacterial growth incubated for 20 to 22 hrs by broth microdilution method; type: functional; conditions: time 20-22 hrs; procedure, shortened: as §1
Moraxella catarrhalis = experiment: Antibacterial activity against Moraxella catarrhalis ATCC 23246 assessed as inhibition of bacterial growth incubated for 20 to 22 hrs by broth microdilution method; type: functional; conditions: time 20-22 hrs; procedure, shortened: as §1
Escherichia coli = experiment: Antibacterial activity against hypersensitive AcrAB deficient Escherichia coli assessed as inhibition of bacterial growth incubated for 20 to 22 hrs by broth microdilution method; type: functional; conditions: time 20-22 hrs; procedure, shortened: as §1
AT rich DNA [1] = experiment: Binding affinity to double stranded [poly(dA-dT)2] DNA (unknown origin) assessed as binding constant at pH 7 by fluorescence spectroscopy; type: nucleic-acid assay; conditions: Homo sapiens
Procedure, shortened: (§2)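 Fluorimetric titration at 25 °C, sodium cacodylate buffer pH 7.0, I = 0.05 mol dm−3: polynucleotide portions added to compound (e.g. 1 × 10−6 mol dm−3). Excitation ≥ 300 nm to avoid inner filter effect. Data fitted by Scatchard equation, recalculated at fixed n = 0.2 [bound compound]/[polynucleotide]; I/I0 is the calculated complex fluorescence over starting compound fluorescence.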

AT rich DNA [2] = experiment: Binding affinity to double stranded [poly(dA-dT)2] DNA (unknown origin) assessed as change in fluorescence intensity at pH 7 by fluorescence spectroscopy relative to control; type: nucleic-acid assay; conditions: Homo sapiens; procedure, shortened: as §2
Calf thymus DNA [3] = experiment: Binding affinity to calf thymus double stranded DNA assessed as stabilization of DNA by measuring change in melting temperature at pH 7 by UV/Vis-spectrophotometry; type: nucleic-acid assay; conditions: Bos taurus
Procedure, shortened: (§3)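 Thermal denaturation in sodium cacodylate buffer, pH 7.0, I = 0.05 mol dm−3, compound/polynucleotide ratio r = 0.3. Absorbance at 260 nm followed versus temperature, ligand absorbance subtracted, scale normalized. Tm from first-derivative maximum, checked by tangent method. ΔTm = Tm(complex) − Tm(free nucleic acid), mean of at least two runs, error ±0.5 °C. ctDNA sonicated and filtered.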

AT rich DNA [4] = experiment: Binding affinity to double stranded [poly(dA-dT)2] DNA (unknown origin) assessed as stabilization of DNA by measuring change in melting temperature at pH 7 by UV/Vis-spectrophotometry; type: nucleic-acid assay; conditions: Homo sapiens; procedure, shortened: as §3
Calf thymus DNA [5] = experiment: Binding affinity to calf thymus double stranded DNA minor groove assessed as assessed as effect on CD spectrum at pH 7 by CD spectroscopy; type: nucleic-acid assay; conditions: Bos taurus
Procedure, shortened: (§4)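 CD titration at 25 °C, sodium cacodylate buffer pH 7, I = 0.05 mol dm−3: portions of compound stock (1 × 10−3 mol dm−3 in water, or DMSO for one compound) added to polynucleotide, e.g. poly(dAdT)2 at 2.0 × 10−5 mol dm−3. Scan 500–220 nm, 200 nm min−1, 3 accumulations. Polynucleotide concentration as phosphate.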

AT rich DNA [6] = experiment: Binding affinity to double stranded [poly(dA-dT)2] DNA (unknown origin) minor groove assessed as effect on CD spectrum at pH 7 by CD spectroscopy; type: nucleic-acid assay; procedure, shortened: as §4
Streptococcus pneumoniae [7] = experiment: Antibacterial activity against Macrolide sensitive Streptococcus pneumoniae clinical isolate B0652 assessed as inhibition of bacterial growth incubated for 20 to 22 hrs by broth microdilution method; type: functional; conditions: time 20-22 hrs
Procedure, shortened: (§5)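 CLSI broth microdilution MIC in cation-adjusted Mueller Hinton broth supplemented with 5% horse serum for streptococci. Twofold dilutions across a 128–0.25 range. Strains grown on MHA with 5% sheep blood; inoculum by direct colony suspension, 5 × 10^4 CFU per well. Read visually after 20–22 h at 37 °C in ambient air; azithromycin and ampicillin as reference antibiotics.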

Streptococcus pneumoniae [8] = experiment: Antibacterial activity against Macrolide resistant Streptococcus pneumoniae clinical isolate B0326 assessed as inhibition of bacterial growth incubated for 20 to 22 hrs by broth microdilution method; type: functional; conditions: time 20-22 hrs; procedure, shortened: as §5
Streptococcus pyogenes [9] = experiment: Antibacterial activity against Macrolide sensitive Streptococcus pyogenes clinical isolate B0542 assessed as inhibition of bacterial growth incubated for 20 to 22 hrs by broth microdilution method; type: functional; conditions: time 20-22 hrs; procedure, shortened: as §1
Streptococcus pyogenes [10] = experiment: Antibacterial activity against Macrolide resistant Streptococcus pyogenes clinical isolate B0545 assessed as inhibition of bacterial growth incubated for 20 to 22 hrs by broth microdilution method; type: functional; conditions: time 20-22 hrs; procedure, shortened: as §5
[11] = Cytotoxicity against human HepG2 cells assessed as reduction in cell viability incubated overnight by MTT assay; type: toxicity, cell-based

Row | Structure (SMILES) | MIC (Staphylococcus aureus) [µg/mL] | MIC (Enterococcus faecalis) [µg/mL] | MIC (Moraxella catarrhalis) [µg/mL] | MIC (Escherichia coli) [µg/mL] | log Ks (AT rich DNA [1]) | fold change (FC) (AT rich DNA [2]) | ΔTm (Calf thymus DNA [3]) [°C] | ΔTm (AT rich DNA [4]) [°C] | Activity (Calf thymus DNA [5]) | Activity (AT rich DNA [6]) | MIC (Streptococcus pneumoniae [7]) [µg/mL] | MIC (Streptococcus pneumoniae [8]) [µg/mL] | MIC (Streptococcus pyogenes [9]) [µg/mL] | MIC (Streptococcus pyogenes [10]) [µg/mL] | IC50 [11] [µM]
1 | Cl.O=C(COc1ccc(-c2nc3ccc(C4=NCCCN4)cc3s2)cc1)c1ccccc1 | 128 | > 128 | 8 | 32 | 5.3 | 4.9 | 0 | 3.1 | Active | Active |  |  |  |  | 
2 | Cl.c1ccc(Cn2cc(COc3ccc(-c4nc5ccc(C6=NCCCN6)cc5s4)cc3)nn2)cc1 | 128 | 128 | 4 | 32 |  |  |  |  |  |  |  |  |  |  | 
3 | CC1(C)S[C@@H]2[C@H](NC(=O)[C@H](N)c3ccccc3)C(=O)N2[C@H]1C(=O)O [AMPICILLIN] |  |  |  |  |  |  |  |  |  |  | 0.25 (≈ 0.715 µM) | 0.25 (≈ 0.715 µM) | 0.25 (≈ 0.715 µM) | 0.25 (≈ 0.715 µM) | 
4 | COc1cc(-c2nc3ccc(C4=NCCCN4)cc3s2)ccc1OCc1cn(Cc2ccccc2)nn1.Cl | > 128 | 128 | 16 | 64 |  |  |  |  |  |  |  |  |  |  | 
5 | CC[C@H]1OC(=O)[C@H](C)[C@@H](O[C@H]2C[C@@](C)(OC)[C@@H](O)[C@H](C)O2)[C@H](C)[C@@H](O[C@@H]2O[C@H](C)C[C@H](N(C)C)[C@H]2O)[C@](C)(O)C[C@@H](C)CN(C)[C@H](C)[C@@H](O)[C@]1(C)O [AZITHROMYCIN] | 2 (≈ 2.67 µM) | 0.125 (≈ 0.167 µM) | 8 (≈ 10.7 µM) | 0.5 (≈ 0.668 µM) |  |  |  |  |  |  | 0.125 (≈ 0.167 µM) | 16 (≈ 21.4 µM) | 0.125 (≈ 0.167 µM) | 8 (≈ 10.7 µM) | 
6 | Cl.c1cc(-c2nc3ccc(C4=NCCCN4)cc3s2)ccc1OCc1c[nH]nn1 | > 128 | > 128 | 32 | > 128 |  |  |  |  |  |  |  |  |  |  | 
7 | Cl.Fc1cc(-c2nc3ccc(C4=NCCCN4)cc3s2)ccc1OCc1c[nH]nn1 | 128 | > 128 | > 128 | > 128 |  |  |  |  |  |  |  |  |  |  | 
8 | COc1cc(-c2nc3ccc(C4=NCCCN4)cc3s2)ccc1OCc1ccccn1.Cl | > 128 | > 128 | 32 | 128 |  |  |  |  |  |  |  |  |  |  | 
9 | COc1cc(-c2nc3ccc(C4=NCCCN4)cc3s2)ccc1OCc1c[nH]nn1.Cl | > 128 | > 128 | 32 | 128 |  |  |  |  |  |  |  |  |  |  | 
10 | Cl.O=C(COc1ccc(-c2nc3ccc(C4=NCCCN4)cc3s2)cc1F)c1ccccc1 | 128 | 128 | 4 | 16 |  |  | 0 | 3.8 | Active | Active | 32 | 128 | 32 | 128 | > 100

— ChEMBL document CHEMBL5104229, “Novel tetrahydropyrimidinyl-substituted benzimidazoles and benzothiazoles: synthesis, antibacterial activity, DNA interactions and ADME profiling” (RSC Med Chem, 2022)
